The record followed here is ChEMBL document CHEMBL4513216, “Probing the Open Global Health Chemical Diversity Library for Multistage-Active Starting Points for Next-Generation Antimalarials” (ACS Infect Dis, 2020).

The series can be described thus: Toxicity liver stage against HepG2, at 10uM. Also on record: test concentration 10 uM, cell line HepG2-A16-CD81EGFP. The class given is cell-based. To be noted: human, HepG2-A16-CD81EGFP cells; read-out: INHIBITION
A digest of the protocol:
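Uninfected HepG2-A16-CD81EGFP cells, 3 × 10^3 per well, 1536-well, plated on prespotted compound at 10 μM final, parasite-free screening media added to match infected plates; puromycin 10 μM positive, DMSO 0.5% negative; run in parallel with 48 h PbLuc assay at 37 °C, 5% CO2; viability by CellTiter-Glo luminescence, normalized to controls.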
With `NC(=O)CN1CCC(C(=O)NCCc2nc(-c3ccccc3)cs2)CC1`, the cytotoxicity at 10 µM was -7.85%.

As for `CCOCC(=O)NCCn1ccc(-c2ccccn2)n1`, the cytotoxicity at 10 µM stood at 11.4%. Next, `c1ccc(CCNCC2Cn3nncc3CO2)cc1` (configuration not stated): 7.61%; `CN(CCN1CCCCCC1)C(=O)c1c(O)cccc1O`: -7.08%; `COCCO[C@H]1CCN(c2cc(OC)ncn2)[C@H]1Cc1ccncc1`: -146%.

`COCCNC(=O)c1ccc2ccc(N(C)CC3CC3)n2c1`: the cytotoxicity at 10 µM came to 0.375%. As to `CN(C)CCNC(=O)[C@H]1C[C@H]2CN(C(=O)NC3CCCC3)C[C@@H]1O2`, the cytotoxicity at 10 µM is -4.2%.

On to `O=C(c1ccoc1)N1C[C@H]2CC[C@@]3(N=C(c4ccccc4)NC3=O)[C@H]2C1`, for which the cytotoxicity at 10 µM was determined as 6.79%. Turning to `CS(=O)(=O)N1CCC(CNC(=O)c2cnccn2)CC1`, the cytotoxicity at 10 µM was 0.503%. For `OCc1nnc2n1CCN(c1cnccn1)C2`, the cytotoxicity at 10 µM worked out at 5.59%.

For the compound `Cc1ccc(OCc2occc2C(=O)N2C[C@@H]3C(CN(C)C)[C@@H]3C2)cc1` (some centres not stated), the cytotoxicity at 10 µM was -1%. For `CC(C)CNC(=O)c1nc2c(s1)CCN(C(=O)c1ccc(Cl)cc1)CC2`, the cytotoxicity at 10 µM was 7.4%. In the case of `Cc1cc(C(=O)O)cc(S(=O)(=O)Nc2ccc3c(c2)OCO3)c1C`, the cytotoxicity at 10 µM came out at 0.89%. In the case of `CCCOCCn1ncc(N2CCCC2)cc1=O`, the cytotoxicity at 10 µM is -10.7%.

For `CS(=O)(=O)N[C@H]1CN(C(=O)CCc2ccco2)C[C@@H]1C1CC1`, the cytotoxicity at 10 µM turned out to be 2.7%. On to `O=C(Cn1ccc2c(Cl)cccc21)N1CCC2(CC1)OCCO2`, for which the cytotoxicity at 10 µM was determined as 14.2%. On to `Cc1cc(C)c(CNC(=O)NCc2nnc3n2CCCCC3)c(=O)[nH]1`, for which the cytotoxicity at 10 µM was -1.34%. Take `O=C(Cc1cc(-c2ccc3c(c2)OCCO3)on1)NCc1ccccn1`: the cytotoxicity at 10 µM stood at 26.4%.

Take `CCN1CCN(c2cncc(Cl)n2)CC1`: the cytotoxicity at 10 µM is 11.6%.

As to `CN(C)c1nc2c(c(=O)[nH]1)CCN(C(=O)c1ccc(=O)[nH]c1)C2`, the cytotoxicity at 10 µM came out at 10.2%.

In the case of `O=C(c1ccco1)N1CC[C@@H](N2CCOCC2)[C@@H]1Cc1ccccc1`, the cytotoxicity at 10 µM was -77%. For `O=C(c1ccco1)N1C2CCC(O)(CC2)C1CN1CCOCC1` (configuration not stated), the cytotoxicity at 10 µM was 6.93%. As for `CN(CCCOc1ccc(F)cc1)Cc1nc2c(cnn2C)c(=O)[nH]1`, the cytotoxicity at 10 µM is -4.62%.

With `N#Cc1cccnc1NCc1ccc(S(=O)(=O)NCC2CCCO2)cc1` (configuration not stated), the cytotoxicity at 10 µM came out at 5.98%. Turning to `Cc1cc(CN2C[C@H]3CCC[C@@]3(COCc3csc(C)n3)C2)no1`, the cytotoxicity at 10 µM came out at 11.6%.

As for `N#Cc1nccnc1N1CCN(CCOCc2ccccc2)CC1`, the cytotoxicity at 10 µM is -18.4%. Regarding `c1csc(-c2noc(COCC3CCCO3)n2)c1` (configuration not stated), the cytotoxicity at 10 µM was -1.62%.

Regarding `COc1cccc(OC2CN(C(=O)c3c(C)noc3C)C2)c1`, the cytotoxicity at 10 µM was 7.79%.

As to `Cc1noc(C)c1CNC(=O)N1CCC(OCC2CC2)CC1`, the cytotoxicity at 10 µM is -11%. Next, `CCN(CC1CC1)C(=O)NCc1nnc2n1CCC2`: -13.2%; `CC(=O)N1CCN(Cc2ccc3c(c2)OCCO3)CC(O)C1` (configuration not stated): 4.14%. As to `Cc1nc(C)n(CC2CCCN2Cc2ccc(F)cc2C#N)n1` (configuration not stated), the cytotoxicity at 10 µM is -2.59%. Turning to `COCC1CN(CC2CC2)Cc2nn(C)cc21` (configuration not stated), the cytotoxicity at 10 µM is 0.281%. `Cn1cc(CNC2CCCOc3c2ccc2ccccc32)cn1` (configuration not stated): the cytotoxicity at 10 µM was 5.7%. With `CC(C)N1CCC(Cc2cncc(-c3cc(F)ccc3C(=O)O)n2)C1` (configuration not stated), the cytotoxicity at 10 µM is -6.88%.

As to `CN(Cc1ccncn1)C(=O)CCc1[nH]nc2c1CCCC2`, the cytotoxicity at 10 µM turned out to be 3.11%. Turning to `CCN1C(=O)[C@H]2CN(CC(C)C)C[C@H]2C12CCN(C(=O)NC(C)C)CC2`, the cytotoxicity at 10 µM amounted to 4.89%. Take `Cc1cc(C(=O)N(Cc2c(C)nn(C)c2C)C(C)C)nc(C)n1`: the cytotoxicity at 10 µM was -9.85%. With `CCc1nc(C)c(-c2nccn2CC2CCN(C3CCCC3)CC2)[nH]1`, the cytotoxicity at 10 µM came to 3.98%. On to `CCCS(=O)(=O)NCc1cccnc1Oc1ccc(C)c(F)c1F`, for which the cytotoxicity at 10 µM was -2.19%. Take `CCCn1nc2c(cc1=O)CN(Cc1nc(C)c3ccccc3n1)CC2`: the cytotoxicity at 10 µM is -2.45%. As for `CC(C(=O)Nc1ccnn1C(C)C)N1CCCN(c2nccs2)CC1` (configuration not stated), the cytotoxicity at 10 µM is -9.39%. Turning to `O=C(c1cscn1)N1CC[C@@H]2[C@@H]1CCN2C1CCOCC1`, the cytotoxicity at 10 µM was 2.11%. As for `CC(C)N(Cc1cnn(C)c1)C(=O)c1ccnc(N(C)C)c1`, the cytotoxicity at 10 µM came out at 10.6%. Regarding `Cc1noc(-c2ccnc(N3CCN(C4CCOCC4)CC3)c2)n1`, the cytotoxicity at 10 µM was 1.83%. Next, `CCc1cc(C(=O)N2CCc3nc4c(C)csc4c(=O)n3CC2)on1`: -14.9%; `Cc1noc(C)c1CN1CC[C@H](OCC2CC2)[C@@H](Cc2ccccc2)C1`: -65.8%. For the compound `Cc1cccc2[nH]c(C3CCN(C(=O)c4cnc[nH]c4=O)CC3)nc12`, the cytotoxicity at 10 µM is 2.75%. As to `O=C(NCCn1ccnc1)N1CCN(Cc2ccco2)CC1`, the cytotoxicity at 10 µM stood at 3.94%. Consider `COCCn1cnnc1Cn1ccnc1-c1ccoc1`, for which the cytotoxicity at 10 µM is -2.66%. Regarding `O=C(C1CCOC1)N1CCC2(CC1)CN(Cc1nccs1)CCO2` (configuration not stated), the cytotoxicity at 10 µM was -75%. For `NC(=O)C(NC(=O)CSCc1ccc(Cl)s1)c1ccccc1` (configuration not stated), the cytotoxicity at 10 µM turned out to be 9.12%. As to `COc1ccc2cc(C(=O)N3CCCC(n4ccnc4C)C3)[nH]c2c1` (configuration not stated), the cytotoxicity at 10 µM was -9.74%. Turning to `CN1CCCC1c1ccnc(C(=O)N(C)C2CCCCC2)c1` (configuration not stated), the cytotoxicity at 10 µM was -21.5%. For `O=c1occ(CN2CCCCCC2)c(O)c1CN1CCOCC1`, the cytotoxicity at 10 µM is -8.2%. Consider `Cc1nn(C)c2nc(N(Cc3ccccc3)CC3CCCO3)sc12` (configuration not stated), for which the cytotoxicity at 10 µM stood at 8.15%.

With `CCOc1cc([C@@H]2N[C@H](c3nccs3)Cc3ccsc32)ccc1OC`, the cytotoxicity at 10 µM stood at 7.94%.

For `CCn1ccnc1C1CCN(c2ncnc3ccsc23)CC1`, the cytotoxicity at 10 µM was found to be 5.31%. In the case of `Cc1c(NC(=O)CN2CCN(C3CCCC3)C(=O)C2)cnn1C` it was 5.25%; in that of `Cc1ccc(-c2nc(CN3CCc4nn(C)c(=O)cc4C3)no2)cc1`, -8.38%.

As to `COc1coc(CN2CCCC3(CCC(=O)N(CC4CC4)C3)C2)cc1=O` (configuration not stated), the cytotoxicity at 10 µM is -34.4%. Regarding `COCC1CN(Cc2cc(C)on2)Cc2cnn(C)c21` (configuration not stated), the cytotoxicity at 10 µM was 6.22%.

With `Cc1csc(C2(NC(=O)NCCN3CCOCC3)CCC2)n1`, the cytotoxicity at 10 µM is -0.746%.

Consider `CCSc1cc(C(=O)N(Cc2cnn(C)c2)C(C)C)ccn1`, for which the cytotoxicity at 10 µM amounted to 4.64%. `O=C1NCC[C@]12CN(Cc1ccoc1)C[C@H]2c1ccccc1`: the cytotoxicity at 10 µM was determined as 4.55%. For the compound `Cc1ncc(S(C)(=O)=O)c(C2CCCNC2)n1` (configuration not stated), the cytotoxicity at 10 µM was determined as 1.17%. Consider `CN(C)CC1CN(Cc2nc(-c3ccccn3)no2)CCO1` (configuration not stated), for which the cytotoxicity at 10 µM is -5.8%. With `COc1ccccc1OCC(=O)NS(=O)(=O)c1cccnc1`, the cytotoxicity at 10 µM was -4.69%. Next, `O=c1oc(-c2ccc(F)cc2)nn1CN1CCN(C2CCCC2)CC1`: -1.78%. As to `Cn1cc(CN2CCN(Cc3nccn3C)CC2)cn1`, the cytotoxicity at 10 µM stood at 15.5%. For `COc1cc(CCC(=O)N2CCC(c3cnccn3)CC2)on1`, the cytotoxicity at 10 µM is 3.1%. Turning to `CCCNC(=O)CCNC(=O)c1ccccc1N1CCOCC1`, the cytotoxicity at 10 µM was determined as 0.321%. In the case of `Cc1cc(C)n(CC2CCCCN2CC(=O)Nc2nncs2)n1` (configuration not stated), the cytotoxicity at 10 µM is -4.25%.

With `Cc1ccc(-n2nc(C)cc2N)nn1`, the cytotoxicity at 10 µM came to 16%. Next, `Clc1ccc(OCCNCCn2cccn2)cc1`: -14.4%; `CCc1cc(C(=O)N2CCC3(CCCN(CC4CC4)C3=O)C2)cs1` (configuration not stated): -164%. Consider `FC(F)(F)c1cccc(OC2CCN(Cc3c[nH]cn3)CC2)c1`, for which the cytotoxicity at 10 µM is -47.8%. As to `CS(=O)(=O)N1C[C@H](C(=O)Nc2cccnc2)[C@@H]2CCO[C@@H]2C1`, the cytotoxicity at 10 µM was -104%. In the case of `Cc1ncccc1NS(=O)(=O)Cc1cccc(F)c1` it was 2.43%; in that of `CCCN(Cc1cccnc1)C(=O)C1CCS(=O)(=O)CC1`, -9.03%. Next, `CCn1cnnc1C1CCN(C(=O)c2ccc3ccccc3n2)CC1`: 6.13%; `Cc1ccc(C(C(=O)O)N(C)CCN2CCOCC2)c(F)c1` (configuration not stated): 4.28%. For the compound `O=C(CN1CCc2cncnc2C1)NC(C1CC1)C1CC1`, the cytotoxicity at 10 µM is -5.42%. Take `Cc1cc(S(=O)(=O)N2CCc3ccc(F)cc32)cc(C(=O)O)c1C`: the cytotoxicity at 10 µM came to 3.2%. Next, `O=C(Cc1ccccc1F)NCC1CCN(CCN2CCOCC2)C1` (configuration not stated): -47%; `Cn1c(=O)[nH]c(=O)n2c(CC(=O)Nc3ccc(Cl)c(Cl)c3)cnc12`: 3.82%. With `CCc1nc(C(=O)N(C)CC(=O)N(C)C)nn1-c1ccccc1Cl`, the cytotoxicity at 10 µM is -23.5%. Turning to `CN(CCSc1nncn1C(C)(C)C)c1ccccc1`, the cytotoxicity at 10 µM is 24%. Turning to `CCOCCN1CCN(c2ccc(C#N)cn2)CC1CC` (configuration not stated), the cytotoxicity at 10 µM came out at 1.02%.

Regarding `COc1c(CNC2CCN(C(=O)C3CC3)CC2)c(C(C)C)nn1C`, the cytotoxicity at 10 µM is -4.72%. With `COCCC(=O)N1CCC(c2nc(O)cc(-c3ccncc3)n2)C1` (configuration not stated), the cytotoxicity at 10 µM was -25%.

With `Cc1nc(O)cc(CNC(=O)CC[C@@H]2CCCN3CCCC[C@H]23)n1`, the cytotoxicity at 10 µM amounted to 1.87%.

As to `Cc1ccc(NC(=O)NCCCn2nc3ccccn3c2=O)cc1`, the cytotoxicity at 10 µM was -19.1%. For `c1ccc(OCCCN2CCOC(CNc3cccnn3)C2)cc1` (configuration not stated), the cytotoxicity at 10 µM was -0.906%. In the case of `CN1CCN2CCN(Cc3cnc(NCc4ccccc4)nc3)CC2C1` (configuration not stated), the cytotoxicity at 10 µM was -16.8%. Consider `Cc1cccc2nc(-c3nc4c([nH]3)CCCNC4=O)cn12`, for which the cytotoxicity at 10 µM was determined as 3.67%. In the case of `CCc1noc(CS(=O)(=O)c2cccc(OC)c2)n1` it was 6.7%.
